The source made the active and inactive calls. The calls are words filed in the database; no cut-off is given here.
Experiments:
Mus musculus [1] = assay: Antialzheimer activity in transgenic mouse overexpressing APP Swedish FAD mutant assessed as reduction in amyloid beta-42 level in brain at 30 mg/kg, po; format: functional, organism-based; design: dose 30 mg/kg
Outline: (§1)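 Transgenic mice about 3 months old, overexpressing APP-Swe under the mouse Thy-1 promoter, were dosed orally. Brains were taken 4 h later and homogenized in 1% DEA. Brain Aβ42 was quantified by LP ECL, and brain compound exposure was measured by LC–MS/MS.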

[2] = Oral bioavailability in transgenic mouse overexpressing APP Swedish FAD mutant at 7.2 mg/kg; format: ADME, organism-based; details: in vivo
Outline: (§2)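 Mouse pharmacokinetics used an iv dose of 0.7 mg/kg and a po dose of 7.2 mg/kg. Compound levels in plasma and brain were determined by LC–MS/MS over 0–24 h.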

Gamma-secretase [3] = assay: Inhibition of gamma secretase in human H4 cells overexpressing human APP assessed as reduction in amyloid beta-42 secretion after 22 hrs; format: cell-based
Outline: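 Human neuroglioma H4 cells overexpressing human APP were seeded at 30,000 cells/well in IMDM with 10% FCS and […] hygromycin B, then held 2 h at 37 °C, 5% CO2. Test agents were given as a ten-point 1:1 serial dilution in IMDM without FCS, with final Me2SO 0.4%, for 22 h. Secreted Aβ42 in the supernatant was measured by bead ECL sandwich (biotin-6E10 capture, ruthenylated BAP15 detection, 3 h RT). IC50 was taken from the dose-response curve.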

Cytochrome P450 2D6 = Cytochrome P450 2D6 (Homo sapiens, UniProt P10635); assay: Inhibition of CYP2D6; format: ADME
[4] = Plasma clearance in transgenic mouse overexpressing APP Swedish FAD mutant at 7.2 mg/kg, po and 0.7 mg/kg, iv; format: ADME, organism-based; outline: as §2
[5] = Volume of distribution at steady state in transgenic mouse overexpressing APP Swedish FAD mutant at 7.2 mg/kg, po and 0.7 mg/kg, iv; format: ADME, organism-based; details: in vivo, read-out: Vdss; outline: as §2
[6] = Half life in transgenic mouse overexpressing APP Swedish FAD mutant at 7.2 mg/kg, po and 0.7 mg/kg, iv; format: ADME, organism-based; details: in vivo; outline: as §2
[7] = Ratio of drug level in brain to plasma in transgenic mouse overexpressing APP Swedish FAD mutant at 7.2 mg/kg, po and 0.7 mg/kg, iv; format: ADME, organism-based; details: read-out: BPR; outline: as §2
Mus musculus [8] = assay: Antialzheimer activity in po dosed transgenic mouse overexpressing APP Swedish FAD mutant assessed as reduction in amyloid beta-42 level in brain measured after 4 hrs; format: functional; outline: as §1
Mus musculus [9] = assay: Antialzheimer activity in transgenic mouse overexpressing APP Swedish FAD mutant assessed as reduction in amyloid beta-42 level in brain at 100 mg/kg, po; format: functional; outline: as §1
Cytochrome P450 3A4 = Cytochrome P450 3A4 (Homo sapiens, UniProt P08684); assay: Inhibition of CYP3A4; format: ADME
[10] = molecular target: Inosine-5'-monophosphate dehydrogenase 2 (Homo sapiens, UniProt P12268); assay: Inhibition of IMPDH2
Gamma-secretase [11] = assay: Inhibition of gamma secretase in human H4 cells overexpressing human APP assessed as reduction in amyloid beta-40 secretion after 22 hrs; format: cell-based
Outline: (§3)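 Human H4 neuroglioma cells overexpressing human APP were plated at 30,000 cells/well in IMDM with 10% FCS and […] hygromycin B, and incubated 2 h at 37 °C, 5% CO2. Compounds were added as a ten-point 1:1 serial dilution series in FCS-free IMDM, with final Me2SO 0.4%, for 22 h at 37 °C. The culture supernatant was then assayed.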

Gamma-secretase [12] = assay: Modulation of gamma secretase in human H4 cells overexpressing human APP assessed as increase in amyloid beta-38 secretion after 22 hrs; format: cell-based; outline: as §3
[13] = molecular target: Gamma-secretase (Homo sapiens) (UniProt Q96BI3+Q9NZ42+Q8WW43+P49768+Q92542+P49810); assay: Modulation of gamma secretase in human H4 cells overexpressing human APP assessed as effect on total amyloid beta up to 20 uM after 22 hrs; format: cell-based; outline: as §3
[14] = Modulation of gamma secretase in cell-based assay assessed as change in notch protein level up to 25 uM
Mus musculus [15] = assay: Antialzheimer activity in transgenic mouse overexpressing APP Swedish FAD mutant assessed as reduction in amyloid beta-42 level in brain at 150 mg/kg, po after 4 hrs; format: functional; design: scale not given: the % may be the effect or the level left; outline: as §1
Mus musculus [16] = assay: Antialzheimer activity in transgenic mouse overexpressing APP Swedish FAD mutant assessed as reduction in amyloid beta-42 level in brain at 150 mg/kg, po after 7 hrs; format: functional; design: scale not given: the % may be the effect or the level left
Outline: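 Oral dosing was given to APP-Swe transgenic mice (Thy-1 promoter) about 3 months old. Brain homogenates in 1% DEA were analysed by LP ECL for Aβ42.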

[17] = Fraction unbound in transgenic mouse overexpressing APP Swedish FAD mutant; format: ADME, organism-based; details: in vivo
Mus musculus [18] = assay: Antialzheimer activity in transgenic mouse overexpressing APP Swedish FAD mutant assessed as reduction in amyloid beta-42 level in brain at 100 mg/kg, po after 4 hrs; format: functional, organism-based; design: dose 100 mg/kg; outline: as §1
[19] = Inhibition of gamma secretase in rat primary neurons assessed as reduction in amyloid beta-42 secretion

Chain of Cytochrome P450 3A4 (P08684 whole entry): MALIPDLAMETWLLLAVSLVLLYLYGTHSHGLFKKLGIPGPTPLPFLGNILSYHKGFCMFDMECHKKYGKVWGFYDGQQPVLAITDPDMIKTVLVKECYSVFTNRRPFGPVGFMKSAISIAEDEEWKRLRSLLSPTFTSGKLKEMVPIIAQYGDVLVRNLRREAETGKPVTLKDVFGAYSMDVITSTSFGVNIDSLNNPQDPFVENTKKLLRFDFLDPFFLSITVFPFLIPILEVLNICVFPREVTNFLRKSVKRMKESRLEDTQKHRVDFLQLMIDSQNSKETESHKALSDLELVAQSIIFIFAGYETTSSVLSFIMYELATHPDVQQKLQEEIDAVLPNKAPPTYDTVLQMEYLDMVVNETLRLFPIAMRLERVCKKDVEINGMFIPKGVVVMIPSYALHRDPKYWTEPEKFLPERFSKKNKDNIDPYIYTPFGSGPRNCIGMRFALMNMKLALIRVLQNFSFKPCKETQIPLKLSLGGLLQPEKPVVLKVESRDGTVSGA
Chain of Cytochrome P450 2D6 (P10635 whole entry): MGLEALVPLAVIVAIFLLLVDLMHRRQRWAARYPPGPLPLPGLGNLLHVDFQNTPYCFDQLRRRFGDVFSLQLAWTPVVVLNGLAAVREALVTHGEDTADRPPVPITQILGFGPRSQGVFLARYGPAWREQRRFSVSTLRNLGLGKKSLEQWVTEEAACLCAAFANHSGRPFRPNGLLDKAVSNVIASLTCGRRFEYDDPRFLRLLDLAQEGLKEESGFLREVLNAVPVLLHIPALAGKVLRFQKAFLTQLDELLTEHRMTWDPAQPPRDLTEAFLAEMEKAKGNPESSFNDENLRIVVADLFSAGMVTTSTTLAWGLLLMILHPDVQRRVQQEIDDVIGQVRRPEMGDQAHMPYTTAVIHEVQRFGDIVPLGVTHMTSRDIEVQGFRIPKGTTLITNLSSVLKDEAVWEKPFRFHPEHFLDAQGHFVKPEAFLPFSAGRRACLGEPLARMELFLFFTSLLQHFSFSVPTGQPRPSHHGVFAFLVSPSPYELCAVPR

SMILES | IC50 (Gamma-secretase [3]) [nM] | IC50 (Cytochrome P450 2D6) [nM] | further results
c1ccc(C2CCCc3sc(Nc4ccc(-c5ccncc5)cc4)nc32)cc1 (stereo not drawn) | 319 | < 500 | Activity (Mus musculus [9]): inactive
COc1ccc(Br)cc1-c1csc(Nc2ccc(-n3cnc(C)c3)cc2)n1 | 880 | < 500 | IC50 (Cytochrome P450 3A4): 1200 nM
COc1cc(Nc2nc3c(s2)CCCC3c2ccccc2)ccc1-c1cnc(C)s1 (stereo not drawn) | 252 | < 500 | Activity (Mus musculus [9]): inactive
COc1cc(Nc2nc(C)c(Cc3cccc(Cl)c3)s2)ccc1-c1cnco1 | 815 | < 500 | IC50 [10]: 400 nM; IC50 (Gamma-secretase [11]): 3700 nM; EC50 (Gamma-secretase [12]): 1500 nM; Activity [13]: inactive; Activity [14]: inactive
Cc1cc(-c2ccc(Nc3nc4c(s3)CCCC4c3ccccc3)cc2)nc(C)n1 (stereo not drawn) | 483 | < 500 | –
c1ccc(C2CCCc3sc(Nc4ccc(-n5cncn5)cc4)nc32)cc1 (stereo not drawn) | 5550 | < 500 | –
Cc1nsc(-c2ccc(Nc3nc4c(s3)CCCC4c3ccccc3)cc2)n1 (stereo not drawn) | 651 | < 500 | –
Cc1cn(-c2ccc(Nc3nc4c(s3)CCCC4c3ccccc3)cc2C)cn1 (stereo not drawn) | 733 | < 500 | –
COc1cc(Nc2nc3c(s2)CCCC3c2ccccc2)ccc1-c1nc(C)no1 (stereo not drawn) | 3430 | < 500 | –
Cc1ncc(C)c(-c2ccc(Nc3nc4c(s3)CCCC4c3ccccc3)cc2)n1 (stereo not drawn) | 2870 | < 500 | –
Cc1cn(-c2ccc(Nc3nc4c(s3)CCCC4c3ccccc3)cc2Cl)cn1 (stereo not drawn) | 675 | < 200 | –
COc1cc(Nc2nc3c(s2)CCCC3c2ccccc2)ccc1-c1nnc(C)o1 (stereo not drawn) | 999 | < 500 | –
COc1cc(Nc2nc3c(s2)CCCC3c2ccccc2)ccc1C#N (stereo not drawn) | 3360 | < 500 | –
COc1ccc(Br)cc1-c1csc(Nc2ccc(-n3cnc(C)c3)c(OC)c2)n1 | 898 | < 500 | IC50 (Cytochrome P450 3A4): 2200 nM
COc1cc(Nc2nc(C)c(Cc3cccc(Cl)c3)s2)ccc1-n1cnc(C)c1 | 214 | < 500 | Activity (Mus musculus [15]): 47%; Activity (Mus musculus [16]): 22%; Fu [17]: < 0.1%
COc1ccc(Br)cc1-c1csc(Nc2ccc(-n3ccnc3)c(OC)c2)n1 | 789 | < 500 | IC50 (Cytochrome P450 3A4): < 200 nM
Cc1cn(-c2ccc(Nc3nc4c(s3)CCCC4c3ccccc3)cc2C(F)(F)F)cn1 (stereo not drawn) | > 1250 | < 500 | –
COc1ccc(Br)cc1-c1csc(Nc2ccc(-n3ccnc3)cc2)n1 | > 5000 | < 500 | IC50 (Cytochrome P450 3A4): < 200 nM
COc1cc(Nc2nc3c(s2)CCCC3c2ccccc2)ccc1-c1cnn(C)c1 (stereo not drawn) | 244 | < 500 | Activity (Mus musculus [18]): inactive
COc1cc(N(Cc2ccccc2)c2nc(C)c(Cc3ccc(Cl)cc3)s2)ccc1-n1cnc(C)c1 | > 40000 | < 500 | –
COc1cc(/C=C2\CCCN([C@@H](C)c3ccc(F)cc3)C2=O)ccc1-n1cnc(C)c1 | – | – | IC50 [19]: 42 nM
c1ccc(C2CCCc3sc(Nc4ccc(-c5ccnnc5)cc4)nc32)cc1 (stereo not drawn) | 376 | < 500 | –
COc1cc(Nc2ncc(C(O)c3ccc(Cl)cc3)s2)ccc1-n1cnc(C)c1 (stereo not drawn) | 339 | < 500 | –

Further lines, with some results ahead:

IC50 (Gamma-secretase [3]) [nM] | IC50 (Cytochrome P450 2D6) [nM] | SMILES | further results
44 | < 200 | COc1cc(Nc2nc3c(s2)CCCC3c2ccccc2)ccc1-n1cnc(C)c1 (stereo not drawn) | Activity (Mus musculus [1]): Active; bioavailability [2]: 25%; clearance [4]: 18.3 mL/min/kg; Vd [5]: 4.6 L/kg; half-life [6]: 2.5 h; Kp [7]: 0.4; ED50 (Mus musculus [8]): 40 mg/kg
212 | < 500 | COc1cc(Nc2nc3c(s2)CCCC3c2ccccc2)ccc1-c1sc(C)nc1C (stereo not drawn) | –
86 | < 500 | COc1cc(Nc2nc3c(s2)CCCC3c2ccccc2)ccc1-c1cnc(C)o1 (stereo not drawn) | Activity (Mus musculus [9]): 47%
209 | < 500 | Cc1cn(-c2ccc(Nc3nc4c(s3)CCCC4c3ccccc3)cc2O)cn1 (stereo not drawn) | –
52 | < 500 | Cc1cn(-c2ccc(Nc3nc4c(s3)CCCC4c3ccccc3)cc2F)cn1 (stereo not drawn) | –
123 | < 200 | Cc1cn(-c2ccc(Nc3nc4c(s3)CCCC4c3ccccc3)cc2C#N)cn1 (stereo not drawn) | –
136 | < 500 | COc1cc(Nc2nc(C(C)(C)c3ccc(Cl)cc3)cs2)ccc1-n1cnc(C)c1 | –
133 | < 500 | Cc1ncc(-c2ccc(Nc3nc4c(s3)CCCC4c3ccccc3)cc2)o1 (stereo not drawn) | –
133 | < 500 | Cc1cn(-c2ccc(Nc3nc4c(s3)CCCC4c3ccccc3)cc2)cn1 (stereo not drawn) | –
127 | < 500 | Cc1nc(C)c(-c2ccc(Nc3nc4c(s3)CCCC4c3ccccc3)cc2)o1 (stereo not drawn) | –
